Values after ≈ are worked out from the molar mass of the structure shown.
Tests used:
Moraxella catarrhalis [1] = test: Bactericidal activity against erythromycin-susceptible Moraxella catarrhalis 13L332 pretreated followed by subculture in absence of compound measured after 24 hrs; format: functional
How it was run: (§1)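 Isolates were identified by 16S rDNA sequencing. MIC was determined by CLSI-recommended two-fold broth dilution. For MBC, samples from 1–8 fold MIC were transferred to culture medium and subcultured for 24 h without antibiotic.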

Rattus norvegicus [2] = test: Ratio of test compound AUC to telithromycin AUC in Sprague-Dawley rat at 20 mg/kg, po after 0.25 to 24 hrs by LC-MS/MS analysis; format: ADME, organism-based; conditions: in vivo
[3] = MRT in Sprague-Dawley rat at 20 mg/kg, po after 0.25 to 24 hrs by LC-MS/MS analysis; format: ADME, organism-based; conditions: in vivo
How it was run: (§2)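 Male SD rats were given a single 20 mg/Kg oral dose. Blood was sampled at 0.25, 0.5, 1, 2, 4, 6, 8 and 24 h and centrifuged at 2500 g for 5 min at 4 °C. Drug levels were quantified by LC-MS/MS. t1/2, Cmax, Tmax, CL, MRT and AUC were calculated from the concentration–time data.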

Rattus norvegicus [4] = test: Ratio of test compound plasma clearance to telithromycin plasma clearance in Sprague-Dawley rat at 20 mg/kg, po after 0.25 to 24 hrs by LC-MS/MS analysis; format: ADME, organism-based; conditions: in vivo
Streptococcus pneumoniae [5] = test: Bactericidal activity against penicillin-susceptible Streptococcus pneumoniae PU 09 expressing mef gene pretreated followed by subculture in absence of compound measured after 24 hrs; format: functional; how it was run: as §1
Streptococcus pneumoniae [6] = test: Bactericidal activity against Streptococcus pneumoniae 07P390 expressing constitutive ermB gene pretreated followed by subculture in absence of compound measured after 24 hrs; format: functional; how it was run: as §1
[7] = Cmax in Sprague-Dawley rat at 20 mg/kg, po after 0.25 to 24 hrs by LC-MS/MS analysis; format: ADME, organism-based; set-up: dose 20 mg/kg, route oral; conditions: in vivo; how it was run: as §2
Haemophilus influenzae [8] = test: Selectivity ratio of MBC to MIC for azithromycin-susceptible Haemophilus influenzae ATCC 49247; format: functional; how it was run: as §1
Staphylococcus aureus [9] = test: Bactericidal activity against MLS-resistant Staphylococcus aureus PU 20 expressing constitutive ermC gene pretreated followed by subculture in absence of compound measured after 24 hrs; format: functional
How it was run: (§3)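 MBC assay. Following MIC determination by CLSI standard two-fold broth dilution, samples at 1–8 fold MIC were transferred to fresh culture medium. They were subcultured for 24 h without antibiotic. Isolates were identified by 16S rDNA sequencing. S. aureus ATCC 29213 was used as a control strain.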

Streptococcus pyogenes [10] = test: Selectivity ratio of MBC to MIC for MLS-resistant Streptococcus pyogenes 01-968 expressing inducible ermB gene; format: functional
How it was run: (§4)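 MBC/MIC ratio. MIC was measured by CLSI standard two-fold broth dilution. MBC was measured by transferring samples at 1–8 fold MIC to culture medium and subculturing for 24 h without antibiotic. Isolates were identified by 16S rDNA sequencing.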

[11] = Tmax in Sprague-Dawley rat at 20 mg/kg, po after 0.25 to 24 hrs by LC-MS/MS analysis; format: ADME, organism-based; conditions: in vivo; how it was run: as §2
[12] = Ratio of test compound MRT to telithromycin MRT in Sprague-Dawley rat at 20 mg/kg, po after 0.25 to 24 hrs by LC-MS/MS analysis; format: ADME, organism-based; conditions: in vivo
Streptococcus pneumoniae [13] = test: Antibacterial activity against Streptococcus pneumoniae 07P390 expressing constitutive ermB gene assessed as reduction in microbial growth by CLSI based two-fold broth dilution method; format: functional
Streptococcus pyogenes [14] = test: Antibacterial activity against MLS-resistant Streptococcus pyogenes 12-206 expressing constitutive ermA gene assessed as reduction in microbial growth by CLSI based two-fold broth dilution method; format: functional
Haemophilus influenzae [15] = test: Bactericidal activity against azithromycin-susceptible Haemophilus influenzae ATCC 49247 pretreated followed by subculture in absence of compound measured after 24 hrs; format: functional; how it was run: as §1
Rattus norvegicus [16] = test: Ratio of test compound half life to telithromycin half life in Sprague-Dawley rat at 20 mg/kg, po after 0.25 to 24 hrs by LC-MS/MS analysis; format: ADME, organism-based; conditions: in vivo
Streptococcus pyogenes [17] = test: Antibacterial activity against Streptococcus pyogenes 12-207 expressing mef gene assessed as reduction in microbial growth by CLSI based two-fold broth dilution method; format: functional
Streptococcus pneumoniae [18] = test: Selectivity ratio of MBC to MIC for penicillin-susceptible Streptococcus pneumoniae PU 09 expressing mef gene; format: functional; how it was run: as §1
Streptococcus pyogenes [19] = test: Selectivity ratio of MBC to MIC for MLS-resistant Streptococcus pyogenes 12-206 expressing constitutive ermA gene; format: functional; how it was run: as §4
[20] = AUC (0 to t) in Sprague-Dawley rat at 20 mg/kg, po after 0.25 to 24 hrs by LC-MS/MS analysis; format: ADME, organism-based; set-up: time upper 24 hr, dose 20 mg/kg, time lower 0.25 hr, route oral; conditions: in vivo; how it was run: as §2
Streptococcus pneumoniae [21] = test: Selectivity ratio of MBC to MIC for Streptococcus pneumoniae 07P390 expressing constitutive ermB gene; format: functional; how it was run: as §1
Staphylococcus aureus [22] = test: Selectivity ratio of MBC to MIC for MLS/methicillin-resistant Staphylococcus aureus PU 32 expressing inducible ermA gene; format: functional; how it was run: as §4
Moraxella catarrhalis [23] = test: Selectivity ratio of MBC to MIC for erythromycin-susceptible Moraxella catarrhalis 13L332; format: functional; how it was run: as §1
Streptococcus pneumoniae [24] = test: Bactericidal activity against erythromycin-susceptible Streptococcus pneumoniae ATCC49619 pretreated followed by subculture in absence of compound measured after 24 hrs; format: functional; how it was run: as §1
Streptococcus pyogenes [25] = test: Antibacterial activity against MLS-resistant Streptococcus pyogenes 01-968 expressing inducible ermB gene assessed as reduction in microbial growth by CLSI based two-fold broth dilution method; format: functional
[26] = AUCinfinity in Sprague-Dawley rat at 20 mg/kg, po after 0.25 to 24 hrs by LC-MS/MS analysis; format: ADME, organism-based; set-up: dose 20 mg/kg, time infinity, route oral; conditions: in vivo; how it was run: as §2
Streptococcus pyogenes [27] = test: Bactericidal activity against MLS-resistant Streptococcus pyogenes 12-206 expressing constitutive ermA gene pretreated followed by subculture in absence of compound measured after 24 hrs; format: functional; how it was run: as §3
[28] = Half life in Sprague-Dawley rat at 20 mg/kg, po after 0.25 to 24 hrs by LC-MS/MS analysis; format: ADME, organism-based; conditions: in vivo; how it was run: as §2
Staphylococcus aureus [29] = test: Antibacterial activity against MLS-resistant Staphylococcus aureus PU 32 expressing inducible ermA gene assessed as reduction in microbial growth by CLSI based two-fold broth dilution method; format: functional
Staphylococcus aureus [30] = test: Bactericidal activity against MLS/methicillin-resistant Staphylococcus aureus PU 32 expressing inducible ermA gene pretreated followed by subculture in absence of compound measured after 24 hrs; format: functional; how it was run: as §3
Cytochrome P450 3A4 [31] = target: T1, Cytochrome P450 3A4 (Homo sapiens, UniProt P08684); test: Inhibition of CYP3A4 in human liver microsomes assessed as reduction in metabolite formation using midazolam as substrate incubated for 10 mins in presence of NADPH by HPLC based mass spectrometric method; format: ADME
T1 sequence (P08684 whole entry): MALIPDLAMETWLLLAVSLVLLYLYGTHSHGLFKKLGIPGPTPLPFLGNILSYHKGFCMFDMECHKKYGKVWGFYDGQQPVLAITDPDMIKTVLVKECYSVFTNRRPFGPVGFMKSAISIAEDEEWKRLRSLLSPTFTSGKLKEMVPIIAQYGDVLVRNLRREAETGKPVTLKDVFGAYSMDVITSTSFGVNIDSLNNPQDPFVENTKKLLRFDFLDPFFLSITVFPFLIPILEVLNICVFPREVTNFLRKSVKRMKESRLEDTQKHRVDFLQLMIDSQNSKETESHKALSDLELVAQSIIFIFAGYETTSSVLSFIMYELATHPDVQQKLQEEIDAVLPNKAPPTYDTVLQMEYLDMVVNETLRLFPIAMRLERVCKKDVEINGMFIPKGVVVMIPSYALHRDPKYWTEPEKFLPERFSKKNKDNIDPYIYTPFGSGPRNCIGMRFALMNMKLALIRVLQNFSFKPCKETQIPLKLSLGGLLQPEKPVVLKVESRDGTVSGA
How it was run: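 Human liver microsome CYP3A4 with midazolam substrate in 0.1 M potassium phosphate buffer was prewarmed at 37 °C for 5 min. Compound and 25 mM NADPH solution (stock) were added, then incubated at 37 °C for 10 min. Ketoconazole served as the positive inhibitor. Metabolite was measured by UPLC–triple quadrupole MS as the metabolite/internal standard peak area ratio, and IC50 was derived by curve fitting.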

Streptococcus pneumoniae [32] = test: Antibacterial activity against penicillin-susceptible Streptococcus pneumoniae PU 09 expressing mef gene assessed as reduction in microbial growth by CLSI based two-fold broth dilution method; format: functional
Haemophilus influenzae [33] = test: Antibacterial activity against azithromycin-susceptible Haemophilus influenzae ATCC 49247 assessed as reduction in microbial growth by CLSI based two-fold broth dilution method; format: functional
Streptococcus pyogenes [34] = test: Bactericidal activity against MLS-resistant Streptococcus pyogenes 01-968 expressing inducible ermB gene pretreated followed by subculture in absence of compound measured after 24 hrs; format: functional; how it was run: as §3
Streptococcus pneumoniae [35] = test: Antibacterial activity against erythromycin-susceptible Streptococcus pneumoniae ATCC49619 assessed as reduction in microbial growth by CLSI based two-fold broth dilution method; format: functional
Staphylococcus aureus [36] = test: Antibacterial activity against MLS-resistant Staphylococcus aureus PU 20 expressing constitutive ermC gene assessed as reduction in microbial growth by CLSI based two-fold broth dilution method; format: functional
Moraxella catarrhalis [37] = test: Antibacterial activity against erythromycin-susceptible Moraxella catarrhalis 13L332 assessed as reduction in microbial growth by CLSI based two-fold broth dilution method; format: functional
Streptococcus pyogenes [38] = test: Selectivity ratio of MBC to MIC for Streptococcus pyogenes 12-207 expressing mef gene; format: functional; how it was run: as §1
Streptococcus pyogenes [39] = test: Bactericidal activity against Streptococcus pyogenes 12-207 expressing mef gene pretreated followed by subculture in absence of compound measured after 24 hrs; format: functional; how it was run: as §1
Cytochrome P450 3A4 [40] = target: T1, Cytochrome P450 3A4; test: Inhibition of CYP3A4 (unknown origin); format: ADME

CC[C@H]1OC(=O)[C@@](C)(F)C(=O)[C@H](C)[C@@H](O[C@@H]2O[C@H](C)C[C@H](N(C)C)[C@H]2O)[C@](C)(OC)C[C@@H](C)/C(=N\OC/C=C/c2ccc3c(c2)c(=O)c(C(N)=O)cn3CC)[C@H](C)[C@H]2OC(=O)O[C@@]21C
MBC (Moraxella catarrhalis [1]): > 32 µg/mL | Ratio AUC (Rattus norvegicus [2]): 1.6 | MRT [3]: 7.42 h | Ratio (Rattus norvegicus [4]): 1.5 | MBC (Streptococcus pneumoniae [5]): 0.25 µg/mL (≈ 0.277 µM) | MBC (Streptococcus pneumoniae [6]): > 0.5 µg/mL | Cmax [7]: 124 ng/mL | Selectivity ratio (Haemophilus influenzae [8]): 8 | MBC (Staphylococcus aureus [9]): > 256 µg/mL | Selectivity ratio (Streptococcus pyogenes [10]): >8 | Tmax [11]: 7 h | Ratio [12]: 2.3 to 2.6 | MIC (Streptococcus pneumoniae [13]): 0.062 µg/mL | MIC (Streptococcus pyogenes [14]): 0.5 µg/mL | MBC (Haemophilus influenzae [15]): 256 µg/mL (≈ 284 µM) | Ratio (Rattus norvegicus [16]): 2.5 to 3.6 | MIC (Streptococcus pyogenes [17]): 0.062 µg/mL | Selectivity ratio (Streptococcus pneumoniae [18]): 1 | Selectivity ratio (Streptococcus pyogenes [19]): >8 | AUC(0-t) [20]: 1460 ng·h/mL | Selectivity ratio (Streptococcus pneumoniae [21]): >8 | Selectivity ratio (Staphylococcus aureus [22]): >8 | Selectivity ratio (Moraxella catarrhalis [23]): >8 | MBC (Streptococcus pneumoniae [24]): ≤ 0.008 µg/mL | MIC (Streptococcus pyogenes [25]): ≤ 0.002 µg/mL | AUC [26]: 1538 ng·h/mL | MBC (Streptococcus pyogenes [27]): > 4 µg/mL | half-life [28]: 3.03 h | MIC (Staphylococcus aureus [29]): 0.5 µg/mL | MBC (Staphylococcus aureus [30]): > 4 µg/mL | IC50 (Cytochrome P450 3A4 [31]): 5.14 µM | MIC (Streptococcus pneumoniae [32]): 0.25 µg/mL | MIC (Haemophilus influenzae [33]): 32 µg/mL | MBC (Streptococcus pyogenes [34]): > 0.016 µg/mL | MIC (Streptococcus pneumoniae [35]): ≤ 0.008 µg/mL | MIC (Staphylococcus aureus [36]): 128 µg/mL | MIC (Moraxella catarrhalis [37]): 4 µg/mL | Selectivity ratio (Streptococcus pyogenes [38]): 8 | MBC (Streptococcus pyogenes [39]): 0.5 µg/mL (≈ 0.555 µM)

CC[C@H]1OC(=O)[C@H](C)C(=O)[C@H](C)[C@@H](O[C@@H]2O[C@H](C)C[C@H](N(C)C)[C@H]2O)[C@](C)(OCC=Cc2cnc3ccccc3c2)C[C@@H](C)C(=O)[C@H](C)[C@H]2NC(=O)O[C@@]21C [CETHROMYCIN]
IC50 (Cytochrome P450 3A4 [40]): 2.7 µM

Reference: ChEMBL document CHEMBL4346654 (Eur J Med Chem, 2019)
